This passage reports inhibition and fold change (FC) results from ChEMBL document CHEMBL5653631, “A Potent and Selective ULK1 Inhibitor Suppresses Autophagy and Sensitizes Cancer Cells to Nutrient Stress” (iScience, 2018).

The target in test [1] is Tyrosine-protein kinase Yes (Homo sapiens) (UniProt P07947). The experiment in a line: Inhibition of human recombinant YES at 40 nM in presence of ATP by radiometric assay relative to control.
The target of test [2] is Tyrosine-protein kinase receptor UFO (Homo sapiens) (UniProt P30530). The test is described as follows: Inhibition of human recombinant AXL at 40 nM related to control ULK1. In outline: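 Radiometric activity assays in a panel of 327 human recombinant kinases, each run in duplicate at one inhibitor concentration. Activity remaining is expressed as percent of vehicle control, and percent inhibition is calculated as 100% minus percent activity remaining.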
Chain of Tyrosine-protein kinase receptor UFO (Homo sapiens) (P30530 whole entry): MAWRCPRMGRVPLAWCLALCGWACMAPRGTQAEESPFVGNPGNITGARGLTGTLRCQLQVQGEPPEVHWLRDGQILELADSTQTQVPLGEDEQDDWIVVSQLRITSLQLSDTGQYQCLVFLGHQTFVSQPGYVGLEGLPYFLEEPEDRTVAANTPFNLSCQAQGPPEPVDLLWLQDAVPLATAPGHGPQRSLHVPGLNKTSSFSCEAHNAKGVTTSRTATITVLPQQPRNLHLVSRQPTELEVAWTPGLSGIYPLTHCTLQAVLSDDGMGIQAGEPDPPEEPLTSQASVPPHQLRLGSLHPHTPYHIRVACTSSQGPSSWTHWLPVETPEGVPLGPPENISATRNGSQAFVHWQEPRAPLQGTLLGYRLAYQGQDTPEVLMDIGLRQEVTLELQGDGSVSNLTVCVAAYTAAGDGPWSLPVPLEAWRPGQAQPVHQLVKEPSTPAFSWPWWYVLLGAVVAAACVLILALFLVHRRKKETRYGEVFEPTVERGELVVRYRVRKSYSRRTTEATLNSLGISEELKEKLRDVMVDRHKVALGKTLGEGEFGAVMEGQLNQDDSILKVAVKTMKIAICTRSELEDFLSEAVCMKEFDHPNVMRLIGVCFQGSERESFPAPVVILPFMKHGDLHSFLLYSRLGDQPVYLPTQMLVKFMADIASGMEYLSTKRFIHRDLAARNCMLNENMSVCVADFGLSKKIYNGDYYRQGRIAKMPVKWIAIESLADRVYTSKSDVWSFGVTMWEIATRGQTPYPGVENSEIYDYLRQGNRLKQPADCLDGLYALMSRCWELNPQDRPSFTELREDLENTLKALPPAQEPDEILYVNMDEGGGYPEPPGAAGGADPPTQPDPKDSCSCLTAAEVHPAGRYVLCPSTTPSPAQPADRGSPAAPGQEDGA

Test [3] deals with Tyrosine-protein kinase Fes/Fps (Homo sapiens) (UniProt P07332). The test is described as follows: Inhibition of human recombinant FES at 40 nM in presence of ATP by radiometric assay relative to control.
Test [4] has as its target T1, Serine/threonine-protein kinase Nek2 (Homo sapiens) (UniProt P51955).
T1 sequence (whole entry): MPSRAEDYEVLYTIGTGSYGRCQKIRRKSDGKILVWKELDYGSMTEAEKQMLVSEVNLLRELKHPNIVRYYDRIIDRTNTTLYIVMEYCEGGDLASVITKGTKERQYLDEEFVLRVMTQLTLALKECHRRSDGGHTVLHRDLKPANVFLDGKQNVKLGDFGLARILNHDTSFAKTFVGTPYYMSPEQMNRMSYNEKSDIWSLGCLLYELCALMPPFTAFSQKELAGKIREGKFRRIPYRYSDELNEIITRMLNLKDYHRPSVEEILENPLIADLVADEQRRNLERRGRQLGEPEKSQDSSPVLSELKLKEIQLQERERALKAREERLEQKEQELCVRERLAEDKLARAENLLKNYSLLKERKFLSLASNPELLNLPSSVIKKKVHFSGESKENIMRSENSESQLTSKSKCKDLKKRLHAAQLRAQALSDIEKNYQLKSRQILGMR
The test is described as follows: Inhibition of human recombinant NEK2 at 500 nM in presence of ATP by radiometric assay relative to control.

Test [5] addresses Tyrosine-protein kinase Lck (Homo sapiens) (UniProt P06239). The experiment in a line: Inhibition of human recombinant LCK at 500 nM in presence of ATP by radiometric assay relative to control.
Test [6] addresses Mast/stem cell growth factor receptor Kit (Homo sapiens) (UniProt P10721). The test is described as follows: Inhibition of human recombinant KIT at 500 nM in presence of ATP by radiometric assay relative to control.
In test [7] the target is Calcium/calmodulin-dependent protein kinase type II subunit alpha (Homo sapiens) (UniProt Q9UQM7). The test is described as follows: Inhibition of human recombinant CaMK2a at 500 nM related to control ULK1.
Chain of Calcium/calmodulin-dependent protein kinase type II subunit alpha (Homo sapiens) (Q9UQM7 whole entry): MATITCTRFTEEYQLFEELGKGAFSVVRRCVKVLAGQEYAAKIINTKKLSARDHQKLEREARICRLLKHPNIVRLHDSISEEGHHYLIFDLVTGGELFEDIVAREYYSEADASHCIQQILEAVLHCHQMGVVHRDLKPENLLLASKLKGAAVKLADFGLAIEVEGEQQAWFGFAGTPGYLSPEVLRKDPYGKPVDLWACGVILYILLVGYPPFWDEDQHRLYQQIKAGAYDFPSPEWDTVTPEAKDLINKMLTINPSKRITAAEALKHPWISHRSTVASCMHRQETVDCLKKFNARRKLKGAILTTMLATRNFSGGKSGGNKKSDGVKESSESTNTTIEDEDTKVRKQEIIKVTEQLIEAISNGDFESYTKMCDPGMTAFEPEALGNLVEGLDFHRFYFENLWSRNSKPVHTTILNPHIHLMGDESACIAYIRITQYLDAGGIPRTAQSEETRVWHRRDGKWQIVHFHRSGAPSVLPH
The target of test [8] is NT-3 growth factor receptor (Homo sapiens) (UniProt Q16288). The test is described as follows: Inhibition of human recombinant TRKC at 500 nM in presence of ATP by radiometric assay relative to control.
The target in test [9] is 5'-AMP-activated protein kinase catalytic subunit alpha-1 (Homo sapiens) (UniProt Q13131). The test is described as follows: Inhibition of human recombinant AMPKa1 at 500 nM in presence of ATP by radiometric assay relative to control. The method, boiled down: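 Panel of 327 recombinant human kinases, each assayed in vitro by radiometric activity assay in duplicate at a single inhibitor concentration per compound, chosen with reference to its ULK1 inhibition. Activity remaining was expressed as percent of vehicle control, and percent inhibition was calculated as 100 minus percent activity remaining.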
Chain of 5'-AMP-activated protein kinase catalytic subunit alpha-1 (Homo sapiens) (Q13131 whole entry, looked up): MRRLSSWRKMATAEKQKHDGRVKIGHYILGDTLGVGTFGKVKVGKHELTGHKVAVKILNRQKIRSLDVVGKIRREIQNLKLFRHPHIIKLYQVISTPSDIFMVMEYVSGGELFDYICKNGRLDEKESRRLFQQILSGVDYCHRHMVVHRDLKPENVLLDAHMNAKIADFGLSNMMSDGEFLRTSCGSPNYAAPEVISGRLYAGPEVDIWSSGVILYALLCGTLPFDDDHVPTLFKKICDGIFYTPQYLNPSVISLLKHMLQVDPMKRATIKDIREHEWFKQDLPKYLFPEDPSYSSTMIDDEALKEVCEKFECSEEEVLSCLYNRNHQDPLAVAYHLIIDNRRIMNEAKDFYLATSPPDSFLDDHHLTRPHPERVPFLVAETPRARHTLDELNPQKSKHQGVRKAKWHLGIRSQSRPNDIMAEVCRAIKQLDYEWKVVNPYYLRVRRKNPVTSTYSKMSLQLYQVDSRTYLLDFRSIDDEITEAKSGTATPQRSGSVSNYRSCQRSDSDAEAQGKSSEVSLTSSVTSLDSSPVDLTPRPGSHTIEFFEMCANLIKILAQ

Test [10] addresses Tyrosine-protein kinase BTK (Homo sapiens) (UniProt Q06187). The experiment in a line: Inhibition of human recombinant BTK at 500 nM related to control ULK1.
Test [11] deals with Fibroblast growth factor receptor 1 (Homo sapiens) (UniProt P11362). The experiment in a line: Inhibition of human recombinant FGFR1 at 15 nM related to control ULK1.
Test [12] addresses T2, Aurora kinase C (Homo sapiens) (UniProt Q9UQB9).
T2 sequence (whole entry): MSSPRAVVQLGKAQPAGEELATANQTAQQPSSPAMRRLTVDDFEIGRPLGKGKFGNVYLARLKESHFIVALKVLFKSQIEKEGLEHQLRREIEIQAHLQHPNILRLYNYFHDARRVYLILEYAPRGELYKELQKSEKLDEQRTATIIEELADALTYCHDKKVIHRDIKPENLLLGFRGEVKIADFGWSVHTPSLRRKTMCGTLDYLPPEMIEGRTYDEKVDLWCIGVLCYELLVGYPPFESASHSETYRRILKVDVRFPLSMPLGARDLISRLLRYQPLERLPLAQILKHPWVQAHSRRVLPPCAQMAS
The test is described as follows: Inhibition of human recombinant AurC at 15 nM in presence of ATP by radiometric assay relative to control. The method, boiled down: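 Part of a radiometric in vitro activity panel of 327 recombinant human kinases. Each kinase was tested in duplicate at one inhibitor concentration. Activity remaining was expressed as a percentage of the vehicle control, and percent inhibition was taken as 100 minus that value.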

The target of test [13] is T3, Serine/threonine-protein kinase Sgk1 (Homo sapiens) (UniProt O00141).
T3 sequence (whole entry): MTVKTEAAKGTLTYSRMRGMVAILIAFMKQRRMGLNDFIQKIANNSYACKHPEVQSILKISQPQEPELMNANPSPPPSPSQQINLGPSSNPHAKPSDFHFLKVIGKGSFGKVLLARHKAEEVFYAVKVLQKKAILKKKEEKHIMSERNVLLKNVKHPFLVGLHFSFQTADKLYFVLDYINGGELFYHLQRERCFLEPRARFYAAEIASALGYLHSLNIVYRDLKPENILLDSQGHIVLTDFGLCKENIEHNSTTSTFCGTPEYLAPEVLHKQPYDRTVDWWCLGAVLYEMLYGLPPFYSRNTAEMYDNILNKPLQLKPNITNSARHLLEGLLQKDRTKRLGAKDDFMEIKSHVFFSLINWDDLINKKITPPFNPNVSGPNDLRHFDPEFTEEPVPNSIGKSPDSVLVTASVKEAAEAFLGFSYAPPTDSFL
The test is described as follows: Inhibition of human recombinant SGK1 at 15 nM related to control ULK1.

Test [14] has as its target Interferon-induced, double-stranded RNA-activated protein kinase (Homo sapiens) (UniProt P19525). The test is described as follows: Inhibition of human recombinant PKR at 15 nM in presence of ATP by radiometric assay relative to control.
Test [15] concerns the target T4, Testis-specific serine/threonine-protein kinase 2 (Homo sapiens) (UniProt Q96PF2).
T4 sequence (whole entry): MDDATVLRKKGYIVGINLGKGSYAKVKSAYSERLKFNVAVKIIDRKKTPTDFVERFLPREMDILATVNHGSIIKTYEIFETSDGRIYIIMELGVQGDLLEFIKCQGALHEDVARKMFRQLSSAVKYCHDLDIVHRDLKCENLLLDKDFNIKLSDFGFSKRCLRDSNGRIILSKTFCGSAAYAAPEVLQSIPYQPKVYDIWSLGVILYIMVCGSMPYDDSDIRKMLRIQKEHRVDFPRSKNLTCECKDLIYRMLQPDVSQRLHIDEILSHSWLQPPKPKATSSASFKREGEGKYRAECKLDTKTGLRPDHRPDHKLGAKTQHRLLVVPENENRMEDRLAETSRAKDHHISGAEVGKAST
The test is described as follows: Inhibition of human recombinant TSSK2 at 15 nM related to control ULK1.

Chain of Tyrosine-protein kinase Lck (Homo sapiens) (P06239 2-509 limits assumed): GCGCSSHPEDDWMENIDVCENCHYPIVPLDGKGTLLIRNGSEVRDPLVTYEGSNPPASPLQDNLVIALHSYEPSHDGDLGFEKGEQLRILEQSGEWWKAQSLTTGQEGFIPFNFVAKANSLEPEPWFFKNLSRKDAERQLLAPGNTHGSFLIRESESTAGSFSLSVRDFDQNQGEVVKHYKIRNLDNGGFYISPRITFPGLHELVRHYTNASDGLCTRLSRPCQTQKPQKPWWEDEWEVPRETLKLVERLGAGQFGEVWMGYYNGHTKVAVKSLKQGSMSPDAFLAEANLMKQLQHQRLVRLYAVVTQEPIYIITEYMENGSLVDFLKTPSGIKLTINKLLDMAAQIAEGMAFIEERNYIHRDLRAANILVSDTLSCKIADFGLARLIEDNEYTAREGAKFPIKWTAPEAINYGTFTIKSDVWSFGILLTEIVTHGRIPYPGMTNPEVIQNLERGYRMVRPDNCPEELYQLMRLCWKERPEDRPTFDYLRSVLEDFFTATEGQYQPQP
Chain of Interferon-induced, double-stranded RNA-activated protein kinase (Homo sapiens) (P19525 whole entry): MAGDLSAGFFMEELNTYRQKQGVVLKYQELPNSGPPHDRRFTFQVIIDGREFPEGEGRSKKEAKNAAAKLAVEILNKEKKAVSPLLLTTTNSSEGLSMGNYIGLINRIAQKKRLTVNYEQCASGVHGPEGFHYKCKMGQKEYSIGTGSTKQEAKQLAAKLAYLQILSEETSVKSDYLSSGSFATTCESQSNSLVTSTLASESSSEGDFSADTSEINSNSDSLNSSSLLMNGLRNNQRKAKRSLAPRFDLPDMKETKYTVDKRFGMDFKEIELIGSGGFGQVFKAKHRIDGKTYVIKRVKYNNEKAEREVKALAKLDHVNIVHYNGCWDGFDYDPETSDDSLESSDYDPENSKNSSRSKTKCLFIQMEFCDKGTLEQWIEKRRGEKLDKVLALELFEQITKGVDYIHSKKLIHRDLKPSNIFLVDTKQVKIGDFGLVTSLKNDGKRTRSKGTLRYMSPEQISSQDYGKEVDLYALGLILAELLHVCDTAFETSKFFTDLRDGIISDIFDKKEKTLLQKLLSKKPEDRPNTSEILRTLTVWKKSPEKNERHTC
Chain of Mast/stem cell growth factor receptor Kit (Homo sapiens) (P10721 whole entry): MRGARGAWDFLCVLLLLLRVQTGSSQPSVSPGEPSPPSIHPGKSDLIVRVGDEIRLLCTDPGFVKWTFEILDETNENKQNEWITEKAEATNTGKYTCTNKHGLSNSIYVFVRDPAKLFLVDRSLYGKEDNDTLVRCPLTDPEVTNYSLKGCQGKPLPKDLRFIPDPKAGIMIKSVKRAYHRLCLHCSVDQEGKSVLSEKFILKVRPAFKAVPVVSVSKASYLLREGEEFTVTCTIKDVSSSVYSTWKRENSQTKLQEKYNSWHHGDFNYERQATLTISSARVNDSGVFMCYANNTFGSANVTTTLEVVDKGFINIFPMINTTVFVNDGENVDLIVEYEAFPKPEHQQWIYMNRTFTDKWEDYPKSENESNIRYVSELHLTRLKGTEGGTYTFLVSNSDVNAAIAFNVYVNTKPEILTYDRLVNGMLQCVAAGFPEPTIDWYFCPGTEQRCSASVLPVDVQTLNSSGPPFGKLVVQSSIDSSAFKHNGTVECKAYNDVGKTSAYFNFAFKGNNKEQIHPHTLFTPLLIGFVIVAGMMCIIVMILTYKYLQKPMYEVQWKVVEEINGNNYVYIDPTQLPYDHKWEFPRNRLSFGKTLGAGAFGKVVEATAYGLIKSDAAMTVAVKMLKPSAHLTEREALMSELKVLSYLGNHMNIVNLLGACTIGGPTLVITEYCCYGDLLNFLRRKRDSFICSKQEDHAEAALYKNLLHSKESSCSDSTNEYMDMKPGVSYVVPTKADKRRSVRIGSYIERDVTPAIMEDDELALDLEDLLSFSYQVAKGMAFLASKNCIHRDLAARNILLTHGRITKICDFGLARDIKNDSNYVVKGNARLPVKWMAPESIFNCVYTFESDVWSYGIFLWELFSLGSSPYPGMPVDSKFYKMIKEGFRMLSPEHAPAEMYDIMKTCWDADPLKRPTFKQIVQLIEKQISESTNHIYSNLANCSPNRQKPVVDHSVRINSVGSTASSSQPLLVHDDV
Chain of Tyrosine-protein kinase BTK (Homo sapiens) (Q06187 whole entry): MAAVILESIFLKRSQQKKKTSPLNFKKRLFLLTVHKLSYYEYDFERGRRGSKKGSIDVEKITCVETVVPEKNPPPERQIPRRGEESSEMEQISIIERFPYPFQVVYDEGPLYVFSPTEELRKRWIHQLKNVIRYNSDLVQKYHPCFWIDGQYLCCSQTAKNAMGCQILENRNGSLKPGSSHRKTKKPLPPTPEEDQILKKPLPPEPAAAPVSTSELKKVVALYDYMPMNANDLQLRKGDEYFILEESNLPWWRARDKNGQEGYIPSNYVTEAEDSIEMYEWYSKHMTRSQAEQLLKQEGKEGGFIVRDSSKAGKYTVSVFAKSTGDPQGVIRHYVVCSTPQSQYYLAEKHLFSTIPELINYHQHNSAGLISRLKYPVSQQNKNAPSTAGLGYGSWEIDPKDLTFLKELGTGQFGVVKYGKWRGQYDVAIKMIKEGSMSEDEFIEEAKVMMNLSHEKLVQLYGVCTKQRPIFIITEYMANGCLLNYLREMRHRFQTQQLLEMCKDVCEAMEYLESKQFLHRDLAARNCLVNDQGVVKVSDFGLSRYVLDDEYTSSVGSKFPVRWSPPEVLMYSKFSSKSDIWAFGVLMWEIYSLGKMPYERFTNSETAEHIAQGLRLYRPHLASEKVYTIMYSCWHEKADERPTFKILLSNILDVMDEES

As usually defined, the inhibition is the percentage by which the read-out fell short of the control. In the case of `O=C(N[C@@H](C1CC1)C(F)(F)F)c1cc(-c2cnn3cc(-c4ccc(F)cc4)cnc23)cs1`, the inhibition in [1] was determined as 23%; in [3], 15%. For the same compound, the fold change (FC) in test [2] is 0.07.

In the case of `CNC(=O)c1ccccc1Oc1nc(Nc2cc(OC)c(OC)c(OC)c2)ncc1Br`, the inhibition worked out at 0% in test [4]; 13% in test [5]; 1% in test [6]; 0% in test [8]; 51% in [9]. In addition, the fold change (FC) in test [7] and in test [10] was 0 in each case.

On to `CC(C)[C@H](NC(=O)c1cc(-c2cnn3cc(-c4ccc(OCCN5CCCCC5)cc4)cnc23)cs1)C(F)(F)F`, for which the results for the fold change (FC) in [11], in test [13] and in test [15] were 0, 0.05 and 0.01, respectively. The inhibition worked out at 8% in test [12] and 2% in [14].
